Measurements: ChEMBL document CHEMBL3745671, “Discovery of N-[5-(6-Chloro-3-cyano-1-methyl-1H-indol-2-yl)-pyridin-3-ylmethyl]-ethanesulfonamide, a Cortisol-Sparing CYP11B2 Inhibitor that Lowers Aldosterone in Human Subjects” (J Med Chem, 2015)

Columns and labels:
[1] = molecular target: T1, CYP19 (aromatase) (Homo sapiens, UniProt P11511); test: Inhibition of human CYP19 at 10 uM preincubated for 10 mins with NADPH followed by protein addition measured after 90 mins by fluorometric analysis
T1 sequence (P11511 whole entry): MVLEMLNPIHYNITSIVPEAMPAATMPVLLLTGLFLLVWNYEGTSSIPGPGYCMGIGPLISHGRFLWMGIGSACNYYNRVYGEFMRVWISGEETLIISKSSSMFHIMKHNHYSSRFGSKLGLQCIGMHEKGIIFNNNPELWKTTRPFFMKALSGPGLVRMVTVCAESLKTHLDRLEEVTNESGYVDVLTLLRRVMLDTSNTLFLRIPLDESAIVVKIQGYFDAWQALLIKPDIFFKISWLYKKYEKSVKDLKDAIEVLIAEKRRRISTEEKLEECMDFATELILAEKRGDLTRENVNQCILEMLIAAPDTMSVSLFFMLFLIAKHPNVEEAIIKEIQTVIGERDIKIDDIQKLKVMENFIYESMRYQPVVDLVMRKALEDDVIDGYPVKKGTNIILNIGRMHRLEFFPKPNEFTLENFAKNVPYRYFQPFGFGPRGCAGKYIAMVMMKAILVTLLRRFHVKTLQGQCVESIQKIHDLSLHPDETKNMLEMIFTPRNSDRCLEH

[2] = test system: Homo sapiens; test: Dose normalized Cmax in healthy human at 60 mg/kg, po bid; format: ADME, organism-based; conditions: in vivo
Procedure, shortened: (§1)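 Double-blind, randomized, placebo-controlled study in healthy male and female volunteers aged 18-63 on a restricted sodium/potassium diet. Oral bid doses of 30, 60, 100 or 200 mg, drug:placebo 5:2. N per dose 10–17. AUCtau, Cmax and median Tmax reported; dose-normalized values are AUCtau/dose and Cmax/dose.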

[3] = test system: Cynomolgus monkey; test: Decrease in ACTH-stimulated plasma aldosterone level in po dosed chair-trained chronically cannulated cynomolgus monkey model compound administered followed by ACTH challenge for 3 hrs measured after 24 hrs by LC/MS/MS analysis; format: functional, organism-based; conditions: Macaca fascicularis
Procedure, shortened: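 Conscious chair-trained, chronically cannulated male cynomolgus monkeys; vascular access port via Huber needle. Baseline blood (heparin) before dosing; methylcellulose suspension po at 0.03, 0.1, 0.3 or 3 mg/kg (n=3/dose) or vehicle (n=6, same animals). ACTH(1–24) 3000 ng/kg iv 3 h post-dose; sampling 0.125–1 h post-ACTH, up to 8 h, and 23.5 and 24 h. Aldosterone and cortisol by RIA; drug by LC/MS/MS (LLOQ 0.26 nmol/L, lower values set to zero).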

[4] = Tmax in healthy human at 30 mg/kg, po bid; format: ADME, organism-based; conditions: in vivo; procedure, shortened: as §1
[5] = test system: Homo sapiens; test: Dose normalized AUCtau in healthy human at 30 mg/kg, po bid; format: ADME, organism-based; conditions: in vivo; procedure, shortened: as §1
[6] = test system: Homo sapiens; test: Toxicity in human assessed as decrease in urinary cortisol level at 30 to 200 mg/kg, po bid measured over 24 hrs; format: organism-based, Urine; conditions: in vivo, in the assay text read “30 to 200 mg” for “30 to 200 mg/kg”
Procedure, shortened: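 Healthy male and female volunteers, 18-63 years, restricted sodium/potassium diet; double-blind randomized placebo-controlled, oral 30, 60, 100 or 200 mg bid (drug:placebo 5:2).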

With `CCS(=O)(=O)NCc1cncc(-c2c(C#N)c3ccc(Cl)cc3n2C)c1` the inhibition at 1.5 h, 10 µM [1] was 82%, the Cmax/dose [2] was 2.8 ng/mL and the Activity [3] was “Dose-dependent effect”. For the same compound, the EC50 [3] was 8.5 nM, the ED50 ([3]; po) was 0.061 mg/kg and the Tmax [4] was 4 h. The AUC/dose [5] was 25.6 ng·h/mL/mg and the Activity [6] was “Non-toxic”.
